Measured values from ChEMBL document CHEMBL1687851, “Dolabellanes with antibacterial activity from the brown alga Dilophus spiralis” (2011).
In brackets after ≈: the same amount, converted by molar mass.

Assays:
Staphylococcus aureus [1] = assay: Antibacterial activity against 5 x 10^5 CFU/ml multi-drug-resistant Staphylococcus aureus XU212 expressing TetK tetracycline efflux protein after 18 hrs by MTT assay; format: functional; conditions: XU212, 18 h
How it was run: (§1)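 Strains grown on nutrient agar 24 h at 37 °C; inoculum adjusted to 0.5 McFarland in normal saline. Compounds dissolved in DMSO, diluted in Mueller-Hinton broth to a 512 μg/mL starting concentration, then two-fold serially diluted in MHB supplemented with Mg2+ (10 mg/L) and Ca2+ (20 mg/L). Incubated 18 h at 37 °C; MIC read as lowest concentration with no visible growth, confirmed by MTT (20 min, 37 °C). Triplicates.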

Staphylococcus aureus [2] = assay: Antibacterial activity against 5 x 10^5 CFU/ml Staphylococcus aureus ATCC 25923 after 18 hrs by MTT assay; conditions: ATCC 25923, 18 h
Staphylococcus aureus [3] = assay: Antibacterial activity against 5 x 10^5 CFU/ml multi-drug-resistant Staphylococcus aureus SA1199B expressing NorA quinolone efflux protein after 18 hrs by MTT assay; format: functional; how it was run: as §1
Staphylococcus aureus [4] = assay: Antibacterial activity against 5 x 10^5 CFU/ml epidemic methicillin-resistant Staphylococcus aureus EMRSA-16 after 18 hrs by MTT assay; format: functional; conditions: EMRSA-16, 18 h; how it was run: as §1
Staphylococcus aureus [5] = assay: Antibacterial activity against 5 x 10^5 CFU/ml macrolide-resistant Staphylococcus aureus RN4220 expressing MsrA macrolide efflux protein after 18 hrs by MTT assay; format: functional; conditions: RN4220, 18 h; how it was run: as §1
Staphylococcus aureus [6] = assay: Antibacterial activity against 5 x 10^5 CFU/ml epidemic methicillin-resistant Staphylococcus aureus EMRSA-15 after 18 hrs by MTT assay; format: functional; conditions: EMRSA-15, 18 h; how it was run: as §1

C=C(C)[C@H]1CC(=O)[C@]2(C)C/C=C(\C)CC/C=C(\C)CC[C@@H]12 was tested, and the MIC (Staphylococcus aureus [1]) was > 128 µg/mL, the MIC (Staphylococcus aureus [2]) was > 128 µg/mL and the MIC (Staphylococcus aureus [3]) was 128 µg/mL (≈ 447 µM). For the same molecule, the MIC (Staphylococcus aureus [4]) was 16 µg/mL (≈ 55.9 µM), the MIC (Staphylococcus aureus [5]) was > 128 µg/mL and the MIC (Staphylococcus aureus [6]) was > 128 µg/mL.
In the case of C=C(C)[C@H]1CC(=O)[C@]2(C)C/C=C(/C)CC/C=C(\C)CC[C@@H]12, the MIC (Staphylococcus aureus [1]) is reported as > 128 µg/mL, the MIC (Staphylococcus aureus [2]) is reported as > 128 µg/mL and the MIC (Staphylococcus aureus [3]) is reported as > 128 µg/mL. The MIC (Staphylococcus aureus [4]) was > 128 µg/mL, the MIC (Staphylococcus aureus [5]) was > 128 µg/mL and the MIC (Staphylococcus aureus [6]) was > 128 µg/mL.
For C=C(C)[C@@H]1CC(=O)[C@]2(C)C/C=C(\C)CC/C=C(\C)CC[C@@H]12, the MIC (Staphylococcus aureus [1]) was > 128 µg/mL, the MIC (Staphylococcus aureus [2]) was > 128 µg/mL and the MIC (Staphylococcus aureus [3]) was > 128 µg/mL. The MIC (Staphylococcus aureus [4]) was > 128 µg/mL, the MIC (Staphylococcus aureus [5]) was > 128 µg/mL and the MIC (Staphylococcus aureus [6]) was > 128 µg/mL.
C=C(C)[C@H]1CC[C@]2(C)C/C=C(\C)CC/C=C(\C)CC[C@@H]12 showed an MIC (Staphylococcus aureus [1]) of 128 µg/mL (≈ 470 µM), an MIC (Staphylococcus aureus [2]) of 64 µg/mL (≈ 235 µM) and an MIC (Staphylococcus aureus [3]) of 128 µg/mL (≈ 470 µM). The MIC (Staphylococcus aureus [4]) was 16 µg/mL (≈ 58.7 µM), the MIC (Staphylococcus aureus [5]) was 128 µg/mL (≈ 470 µM) and the MIC (Staphylococcus aureus [6]) was 128 µg/mL (≈ 470 µM).
C=C(C)[C@H]1C[C@H](O)[C@]2(C)C/C=C(\C)CC/C=C(\C)CC[C@@H]12 gave an MIC (Staphylococcus aureus [1]) of 64 µg/mL (≈ 222 µM), an MIC (Staphylococcus aureus [2]) of 128 µg/mL (≈ 444 µM) and an MIC (Staphylococcus aureus [3]) of 32 µg/mL (≈ 111 µM). For the same molecule, the MIC (Staphylococcus aureus [4]) was 8 µg/mL (≈ 27.7 µM), the MIC (Staphylococcus aureus [5]) was 64 µg/mL (≈ 222 µM) and the MIC (Staphylococcus aureus [6]) was 64 µg/mL (≈ 222 µM).
For C=C(C)[C@H]1C[C@H](OC(C)=O)[C@]2(C)C/C=C(\C)CC/C=C(\C)CC[C@@H]12, the MIC (Staphylococcus aureus [1]) was > 128 µg/mL, the MIC (Staphylococcus aureus [2]) was > 128 µg/mL and the MIC (Staphylococcus aureus [3]) was > 128 µg/mL. The MIC (Staphylococcus aureus [4]) was > 128 µg/mL, the MIC (Staphylococcus aureus [5]) was > 128 µg/mL and the MIC (Staphylococcus aureus [6]) was > 128 µg/mL.
In the case of C=C(C)[C@H]1CC(=O)[C@]2(C)C[C@@H]3O[C@@]3(C)CC/C=C(\C)CC[C@@H]12, the MIC (Staphylococcus aureus [1]) is reported as > 128 µg/mL, the MIC (Staphylococcus aureus [2]) is reported as > 128 µg/mL and the MIC (Staphylococcus aureus [3]) is reported as > 128 µg/mL. The MIC (Staphylococcus aureus [4]) was > 128 µg/mL, the MIC (Staphylococcus aureus [5]) was 128 µg/mL (≈ 423 µM) and the MIC (Staphylococcus aureus [6]) was > 128 µg/mL.
With C=C(C)[C@H]1CC[C@]2(C)C[C@@H]3O[C@@]3(C)CC/C=C(\C)CC[C@@H]12 the MIC (Staphylococcus aureus [1]) was > 128 µg/mL, the MIC (Staphylococcus aureus [2]) was > 128 µg/mL and the MIC (Staphylococcus aureus [3]) was > 128 µg/mL. The MIC (Staphylococcus aureus [4]) was 32 µg/mL (≈ 111 µM), the MIC (Staphylococcus aureus [5]) was > 128 µg/mL and the MIC (Staphylococcus aureus [6]) was > 128 µg/mL.
In the case of C=C(C)[C@H]1C[C@H](OC(C)=O)[C@]2(C)C[C@@H]3O[C@@]3(C)CC/C=C(\C)CC[C@@H]12, the MIC (Staphylococcus aureus [1]) is reported as 128 µg/mL (≈ 369 µM), the MIC (Staphylococcus aureus [2]) is reported as 32 µg/mL (≈ 92.3 µM) and the MIC (Staphylococcus aureus [3]) is reported as 64 µg/mL (≈ 185 µM). For the same molecule, the MIC (Staphylococcus aureus [4]) was 32 µg/mL (≈ 92.3 µM), the MIC (Staphylococcus aureus [5]) was 64 µg/mL (≈ 185 µM) and the MIC (Staphylococcus aureus [6]) was 128 µg/mL (≈ 369 µM).
With C=C(C)[C@H]1CC(=O)[C@]2(C)C/C=C(\C)CC[C@@H]3O[C@@]3(C)CC[C@@H]12 the MIC (Staphylococcus aureus [1]) was > 128 µg/mL, the MIC (Staphylococcus aureus [2]) was > 128 µg/mL and the MIC (Staphylococcus aureus [3]) was > 128 µg/mL. For the same molecule, the MIC (Staphylococcus aureus [4]) was > 128 µg/mL, the MIC (Staphylococcus aureus [5]) was > 128 µg/mL and the MIC (Staphylococcus aureus [6]) was > 128 µg/mL.
With C=C(C)[C@H]1CC(=O)[C@]2(C)C/C=C(/C)CC[C@@H]3O[C@@]3(C)CC[C@@H]12 the MIC (Staphylococcus aureus [1]) was > 128 µg/mL, the MIC (Staphylococcus aureus [2]) was > 128 µg/mL and the MIC (Staphylococcus aureus [3]) was > 128 µg/mL. For the same molecule, the MIC (Staphylococcus aureus [4]) was > 128 µg/mL, the MIC (Staphylococcus aureus [5]) was > 128 µg/mL and the MIC (Staphylococcus aureus [6]) was > 128 µg/mL.
For C=C(C)[C@H]1CC[C@]2(C)C/C=C(\C)CC[C@@H]3O[C@@]3(C)CC[C@@H]12, the MIC (Staphylococcus aureus [1]) was > 128 µg/mL, the MIC (Staphylococcus aureus [2]) was > 128 µg/mL and the MIC (Staphylococcus aureus [3]) was > 128 µg/mL. The MIC (Staphylococcus aureus [4]) was 4 µg/mL (≈ 13.9 µM), the MIC (Staphylococcus aureus [5]) was > 128 µg/mL and the MIC (Staphylococcus aureus [6]) was 128 µg/mL (≈ 444 µM).
C/C1=C\C[C@@]2(C)CC[C@H](C(C)(C)O)[C@@H]2CC/C(C)=C/CC1 gave an MIC (Staphylococcus aureus [1]) of 64 µg/mL (≈ 220 µM), an MIC (Staphylococcus aureus [2]) of 32 µg/mL (≈ 110 µM) and an MIC (Staphylococcus aureus [3]) of 32 µg/mL (≈ 110 µM). It also gave an MIC (Staphylococcus aureus [4]) of 8 µg/mL (≈ 27.5 µM), an MIC (Staphylococcus aureus [5]) of 64 µg/mL (≈ 220 µM) and an MIC (Staphylococcus aureus [6]) of 32 µg/mL (≈ 110 µM).
C/C1=C\C[C@@]2(C)CC[C@@](O)(C(C)C)[C@@H]2CC/C(C)=C/CC1 gave an MIC (Staphylococcus aureus [1]) of 16 µg/mL (≈ 55.1 µM), an MIC (Staphylococcus aureus [2]) of 8 µg/mL (≈ 27.5 µM) and an MIC (Staphylococcus aureus [3]) of 16 µg/mL (≈ 55.1 µM). For the same molecule, the MIC (Staphylococcus aureus [4]) was 8 µg/mL (≈ 27.5 µM), the MIC (Staphylococcus aureus [5]) was 8 µg/mL (≈ 27.5 µM) and the MIC (Staphylococcus aureus [6]) was 8 µg/mL (≈ 27.5 µM).
In the case of C=C(C)[C@@H]1CC[C@]2(C)/C=C/[C@H](C)CC/C=C(\C)CC[C@@H]12, the MIC (Staphylococcus aureus [1]) is reported as > 128 µg/mL, the MIC (Staphylococcus aureus [2]) is reported as > 128 µg/mL and the MIC (Staphylococcus aureus [3]) is reported as > 128 µg/mL. The MIC (Staphylococcus aureus [4]) was > 128 µg/mL, the MIC (Staphylococcus aureus [5]) was > 128 µg/mL and the MIC (Staphylococcus aureus [6]) was > 128 µg/mL.
With C/C1=C\CC[C@@H](C)/C=C/[C@@]2(C)CC[C@@H](C(C)(C)O)[C@@H]2CC1 the MIC (Staphylococcus aureus [1]) was 64 µg/mL (≈ 220 µM), the MIC (Staphylococcus aureus [2]) was 64 µg/mL (≈ 220 µM) and the MIC (Staphylococcus aureus [3]) was 64 µg/mL (≈ 220 µM). It also gave an MIC (Staphylococcus aureus [4]) of 16 µg/mL (≈ 55.1 µM), an MIC (Staphylococcus aureus [5]) of 64 µg/mL (≈ 220 µM) and an MIC (Staphylococcus aureus [6]) of 64 µg/mL (≈ 220 µM).
With CC(=O)O[C@H]1C/C(C)=C/CC[C@@H](C)/C=C/[C@@]2(C)CC[C@@H](C(C)(C)O)[C@H]12 the MIC (Staphylococcus aureus [1]) was > 128 µg/mL, the MIC (Staphylococcus aureus [2]) was > 128 µg/mL and the MIC (Staphylococcus aureus [3]) was > 128 µg/mL. The MIC (Staphylococcus aureus [4]) was 64 µg/mL (≈ 184 µM), the MIC (Staphylococcus aureus [5]) was > 128 µg/mL and the MIC (Staphylococcus aureus [6]) was > 128 µg/mL.
Molecule C=C(C)[C@H]1C[C@@H](O)[C@]2(C)C/C=C(\C)CC/C=C(\C)CC[C@@H]12 has an MIC (Staphylococcus aureus [1]) of 4 µg/mL (≈ 13.9 µM), an MIC (Staphylococcus aureus [2]) of 4 µg/mL (≈ 13.9 µM) and an MIC (Staphylococcus aureus [3]) of 2 µg/mL (≈ 6.93 µM). The MIC (Staphylococcus aureus [4]) was 2 µg/mL (≈ 6.93 µM), the MIC (Staphylococcus aureus [5]) was 4 µg/mL (≈ 13.9 µM) and the MIC (Staphylococcus aureus [6]) was 2 µg/mL (≈ 6.93 µM).
With CCn1cc(C(=O)O)c(=O)c2cc(F)c(N3CCNCC3)cc21 [NORFLOXACIN] the MIC (Staphylococcus aureus [1]) was 8 µg/mL (≈ 25.1 µM), the MIC (Staphylococcus aureus [2]) was 0.5 µg/mL (≈ 1.57 µM) and the MIC (Staphylococcus aureus [3]) was 32 µg/mL (≈ 100 µM). The MIC (Staphylococcus aureus [4]) was 128 µg/mL (≈ 401 µM), the MIC (Staphylococcus aureus [5]) was 0.5 µg/mL (≈ 1.57 µM) and the MIC (Staphylococcus aureus [6]) was 0.5 µg/mL (≈ 1.57 µM).
